Reference: ChEMBL document CHEMBL3792382, “Synthesis of new secretory phospholipase A2-inhibitory indole containing isoxazole derivatives as anti-inflammatory and anticancer agents” (Eur J Med Chem, 2016)

Columns and labels:
[1] = Partition coefficient, logP of the compound; assay type: physicochemical; settings: octanol/water
[2] = Inhibition of human type 2A secretory PLA2 using diheptanoyl thio-PC as substrate after 15 mins by ELISA
Summary of the method: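 Type IIA sPLA2 from a commercial kit was incubated with inhibitor and diheptanoyl thio-PC substrate for 15 min. DTNB was then added and the thiol released by hydrolysis was read at 415 nm. Control wells held no inhibitor. % inhibition = (A control − A test)/A control × 100, and IC50 was taken from the dose-response; ursolic acid served as positive control.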

[3] = test system: Rattus norvegicus; assay: Antiinflammatory activity against carrageenan-induced paw edema in Wistar albino rat model at 10 mg/kg, po administered 1 hr prior to carrageenan-challenge measured at 4th hr by plethysmometer; assay type: functional
Summary of the method: (§1)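 Rats were dosed orally 1 h before subplantar injection of 0.1 ml 1% λ-carrageenan in saline into the left hind paw, with saline in the right paw. Vehicle controls received saline 1 ml/kg p.o.; ursolic acid served as positive control. Paw volume was read by mercury plethysmometer before injection and at 1, 2, 3, 4 and 6 h. Results are % edema inhibition versus vehicle, mean ± SEM, n = 3-6, one-way ANOVA.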

[4] = Antiproliferative activity against human DU145 cells after 48 hrs by MTT assay; assay type: functional, cell-based; settings: DU-145, 48 h
Summary of the method: (§2)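 Cells were grown in RPMI with 10% FCS, penicillin and streptomycin at 37 °C in humidified CO2. They were exposed to a range of concentrations for 48 h, then given MTT for 2 h at 37 °C. Formazan was dissolved in DMSO and absorbance read at 570 nm (reference 620 nm). IC50 was derived from the readings, with doxorubicin as positive control.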

[5] = test system: Rattus norvegicus; assay: Antiinflammatory activity against carrageenan-induced paw edema in Wistar albino rat model at 10 mg/kg, po administered 1 hr prior to carrageenan-challenge measured at 3rd hr by plethysmometer; assay type: functional; summary of the method: as §1
[6] = test system: MCF7; assay: Antiproliferative activity against human MCF7 cells after 48 hrs by MTT assay; assay type: functional, cell-based; settings: MCF7, 48 h; summary of the method: as §2

**Q.** For `COc1ccc(-c2cc(CNCc3c[nH]c4ccccc34)on2)cc1`, which logP [1] is on record?
**A.** Its logP is 3.5.

**Q.** And the IC50 [2]?
**A.** Its IC50 is 18.2 µM.

**Q.** Which logP [1] does the source give for `Fc1ccc(-c2cc(CNCc3c[nH]c4ccccc34)on2)cc1C(F)(F)F` here?
**A.** Its logP is 4.43.

**Q.** And the IC50 [2]?
**A.** The IC50 was 21.5 µM.

**Q.** With `c1ccc(-c2cc(CNCc3c[nH]c4ccccc34)on2)cc1` as the compound, how does the logP [1] read?
**A.** The logP was 3.44.

**Q.** And the IC50 [2]?
**A.** Its IC50 is 30.6 µM.

**Q.** Which results are given for `Cc1ccc2[nH]cc(CNCc3cc(-c4ccc(F)c(C(F)(F)F)c4)no3)c2c1`?
**A.** logP [1]: 4.85; inhibition in vivo at 10 mg/kg [3]: 76.5%; IC50 [4]: 14.2 µM; IC50 [2]: 10.2 µM; inhibition in vivo at 10 mg/kg [5]: 75.7%; IC50 [6]: 10 µM

**Q.** Which IC50 [4] does the source give for `COc1cccc2c1C(=O)c1c(O)c3c(c(O)c1C2=O)C[C@@](O)(C(=O)CO)C[C@@H]3O[C@H]1C[C@H](N)[C@H](O)[C@H](C)O1` [DOXORUBICIN] here?
**A.** The IC50 was 4.75 µM.

**Q.** What does the source list for `Cc1ccc(-c2cc(CNCc3c[nH]c4ccc(Br)cc34)on2)cc1`?
**A.** logP [1]: 4.67; IC50 [2]: 27.3 µM

**Q.** For `Cc1ccc(-c2cc(CNCc3c[nH]c4ccccc34)on2)cc1`, which logP [1] is on record?
**A.** The logP was 3.89.

**Q.** What about the IC50 [2] of the same compound?
**A.** The IC50 was 22.7 µM.

**Q.** What does the source list for `Brc1ccc2[nH]cc(CNCc3cc(-c4ccccc4)no3)c2c1`?
**A.** logP [1]: 4.23; IC50 [2]: 32.5 µM

**Q.** For `Cc1ccc2[nH]cc(CNCc3cc(-c4ccc([N+](=O)[O-])cc4)no3)c2c1`, which logP [1] is on record?
**A.** The logP was 3.83.

**Q.** What about the IC50 [2] of the same compound?
**A.** The IC50 was 19.4 µM.

**Q.** For `COc1ccc(-c2cc(CNCc3c[nH]c4ccc(C)cc34)on2)cc1`, which logP [1] is on record?
**A.** The logP was 3.92.

**Q.** What about the IC50 [2] of the same compound?
**A.** Its IC50 is 24.6 µM.

**Q.** What does the source list for `O=[N+]([O-])c1ccc(-c2cc(CNCc3c[nH]c4ccccc34)on2)cc1`?
**A.** logP [1]: 3.4; IC50 [2]: 25.6 µM

**Q.** Which results are given for `C[C@H]1[C@H](C)CC[C@]2(C(=O)O)CC[C@]3(C)C(=CC[C@@H]4[C@@]5(C)CC[C@H](O)C(C)(C)[C@@H]5CC[C@]43C)[C@H]12` [URSOLIC ACID]?
**A.** inhibition in vivo at 10 mg/kg [3]: 75.2%; IC50 [2]: 12.6 µM; inhibition in vivo at 10 mg/kg [5]: 73%

**Q.** Which logP [1] does the source give for `O=[N+]([O-])c1ccc(-c2cc(CNCc3c[nH]c4ccc(Br)cc34)on2)cc1` here?
**A.** Its logP is 4.19.

**Q.** And the IC50 [2]?
**A.** Its IC50 is 22.4 µM.

**Q.** Which logP [1] does the source give for `COc1ccc(-c2cc(CNCc3c[nH]c4ccc(Br)cc34)on2)cc1` here?
**A.** Its logP is 4.28.

**Q.** And the IC50 [2]?
**A.** The IC50 was 32.6 µM.

**Q.** What does the source list for `Cc1ccc2[nH]cc(CNCc3cc(-c4ccccc4)no3)c2c1`?
**A.** logP [1]: 3.87; IC50 [2]: 27.9 µM

**Q.** Which logP [1] does the source give for `Cc1ccc(-c2cc(CNCc3c[nH]c4ccc(C)cc34)on2)cc1` here?
**A.** Its logP is 4.33.

**Q.** What about the IC50 [2] of the same compound?
**A.** Its IC50 is 21.6 µM.

**Q.** For `Fc1ccc(-c2cc(CNCc3c[nH]c4ccc(Br)cc34)on2)cc1C(F)(F)F`, which logP [1] is on record?
**A.** Its logP is 5.21.

**Q.** And the IC50 [2]?
**A.** The IC50 was 17.2 µM.
